Each structure is given as a SMILES string.

For experiment [1], the target named is T1, Serotonin 3 (5-HT3) receptor (Rattus norvegicus, UniProt P35563+Q9JJ16).
T1 sequence (P35563 whole entry): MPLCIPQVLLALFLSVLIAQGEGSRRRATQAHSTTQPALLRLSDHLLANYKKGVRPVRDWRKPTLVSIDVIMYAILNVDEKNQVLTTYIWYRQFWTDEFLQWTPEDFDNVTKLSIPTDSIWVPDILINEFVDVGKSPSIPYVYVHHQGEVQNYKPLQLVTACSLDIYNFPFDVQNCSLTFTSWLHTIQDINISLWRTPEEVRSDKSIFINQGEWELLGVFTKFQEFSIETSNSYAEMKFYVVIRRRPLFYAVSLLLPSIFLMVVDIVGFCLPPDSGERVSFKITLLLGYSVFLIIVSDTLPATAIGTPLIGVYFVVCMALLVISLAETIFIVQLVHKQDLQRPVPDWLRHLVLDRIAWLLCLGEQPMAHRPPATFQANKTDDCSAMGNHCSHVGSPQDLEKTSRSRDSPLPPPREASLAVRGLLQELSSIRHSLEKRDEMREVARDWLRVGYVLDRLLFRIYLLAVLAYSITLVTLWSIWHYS
T1 sequence (Q9JJ16 whole entry): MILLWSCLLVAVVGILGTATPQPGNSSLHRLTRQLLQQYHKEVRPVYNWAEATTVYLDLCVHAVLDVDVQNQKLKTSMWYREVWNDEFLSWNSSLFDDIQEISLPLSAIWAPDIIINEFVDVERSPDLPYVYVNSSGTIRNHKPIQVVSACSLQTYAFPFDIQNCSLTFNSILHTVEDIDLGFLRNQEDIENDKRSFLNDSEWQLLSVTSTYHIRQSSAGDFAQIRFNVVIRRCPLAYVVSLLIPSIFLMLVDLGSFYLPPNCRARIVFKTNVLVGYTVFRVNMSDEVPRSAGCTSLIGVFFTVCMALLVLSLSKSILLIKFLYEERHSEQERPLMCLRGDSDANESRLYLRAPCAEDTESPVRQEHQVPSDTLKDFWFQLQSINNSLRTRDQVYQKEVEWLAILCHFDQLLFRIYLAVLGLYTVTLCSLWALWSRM
The experiment is described as follows: Binding affinity at 5-hydroxytryptamine 3 receptor in rat cortical membrane by [3H]graniestron displacement. It is filed as cell membranes. An outline of the steps:
(§1)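 Cortex and hippocampus of male Wistar rats homogenized in 50 mM Hepes pH 7.4 and assayed in 50 mM Hepes HCl pH 7.4. Filtered on GF/B presoaked in 0.1% polyethylenimine. Ki by Cheng-Prusoff from IC50. Mean ± SEM of three.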

For experiment [2], the target named is T1, Serotonin 3 (5-HT3) receptor. In words: Ability to displace [3H]granisetron specifically bound to 5-hydroxytryptamine 3 receptor in rat cortical membrane. It is filed as cell membranes. In outline:
as §1

Experiment [3] addresses T2, 5-hydroxytryptamine receptor 1A (Rattus norvegicus, UniProt P19327).
T2 sequence (P19327 whole entry): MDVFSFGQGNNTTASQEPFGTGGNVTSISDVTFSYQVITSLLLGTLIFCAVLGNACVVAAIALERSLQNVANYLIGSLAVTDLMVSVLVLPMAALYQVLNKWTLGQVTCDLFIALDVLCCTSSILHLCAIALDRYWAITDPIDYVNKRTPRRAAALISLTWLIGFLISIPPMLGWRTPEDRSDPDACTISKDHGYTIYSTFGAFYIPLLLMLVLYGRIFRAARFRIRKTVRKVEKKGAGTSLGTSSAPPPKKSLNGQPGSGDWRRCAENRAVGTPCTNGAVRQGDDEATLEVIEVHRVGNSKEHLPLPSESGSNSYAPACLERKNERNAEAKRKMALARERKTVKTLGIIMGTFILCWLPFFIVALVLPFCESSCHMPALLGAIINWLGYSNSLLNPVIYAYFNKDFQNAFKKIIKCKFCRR
The experiment is described as follows: Ability to displace [3H]- -OH-DPAT bound to 5-hydroxytryptamine 1A receptor in rat hippocampus. The class given is tissue-based. In outline:
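Male Wistar rat hippocampal membranes in 50 mM Tris HCl pH 7.4. Stopped by GF/B filtration, counted by scintillation. IC50 from competition curves, converted to Ki by Cheng-Prusoff. Mean ± SEM of three determinations.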

Experiment [4] has as its target 5-hydroxytryptamine receptor 2A (Rattus norvegicus, UniProt P14842). The experiment is described as follows: Ability to displace [3H]ketanserin bound to 5-hydroxytryptamine 2A receptor in rat pre-frontal cortex. The class given is tissue-based. An outline of the steps: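 Rat prefrontal cortex membranes (male Wistar) in 50 mM Tris HCl pH 7.7. […] Nonspecific binding with 3 μM ketanserin. Filtered and counted by scintillation. IC50 converted to Ki via Cheng-Prusoff. Mean ± SEM of three determinations.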

The target of experiment [5] is Sodium-dependent serotonin transporter (Rattus norvegicus, UniProt P31652). In words: Ability to displace [3H]paroxetine bound to Serotonin transporter receptor in rat forebrain. An outline of the steps: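 Rat forebrain membranes (male Wistar), stored at -80 °C, in 50 mM Tris HCl pH 7.4. Nonspecific binding with 1 μM 6-nitroquipazine. Filtered on GF/B presoaked in 0.5% polyethylenimine. Ki from IC50 via Cheng-Prusoff. Mean ± SEM of three.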

The target of experiment [6] is 5-hydroxytryptamine receptor 1B (Rattus norvegicus, UniProt P28564). In words: Ability to displace [3H]5-HT bound to 5-hydroxytryptamine 1B receptor in rat striatum. The class given is tissue-based. An outline of the steps: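 Striatal membranes from male Wistar rats in 50 mM Tris HCl pH 7.7 with 10 μM pargyline, 4 mM CaCl2 and 0.1% ascorbic acid. Filtration and scintillation counting. Ki from IC50 via Cheng-Prusoff. Mean ± SEM, n=3.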

For experiment [7], the target named is T3, 5-hydroxytryptamine receptor 2C (Rattus norvegicus, UniProt P08909).
T3 sequence (P08909 whole entry): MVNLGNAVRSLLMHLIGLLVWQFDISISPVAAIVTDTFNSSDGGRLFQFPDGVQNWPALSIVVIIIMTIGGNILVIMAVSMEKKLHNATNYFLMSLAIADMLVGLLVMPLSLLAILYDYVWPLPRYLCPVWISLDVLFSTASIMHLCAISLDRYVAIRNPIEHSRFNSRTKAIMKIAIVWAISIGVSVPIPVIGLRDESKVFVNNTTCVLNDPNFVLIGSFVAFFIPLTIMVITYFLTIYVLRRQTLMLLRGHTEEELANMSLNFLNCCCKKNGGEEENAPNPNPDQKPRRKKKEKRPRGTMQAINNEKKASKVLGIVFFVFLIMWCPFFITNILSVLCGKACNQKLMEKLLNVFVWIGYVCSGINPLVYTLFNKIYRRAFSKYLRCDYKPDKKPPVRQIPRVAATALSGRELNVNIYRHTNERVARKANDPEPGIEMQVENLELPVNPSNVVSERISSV
In words: Ability to displace [3H]mesulergine bound to 5-hydroxytryptamine 2C receptor in rat cortex. It is filed as tissue-based. An outline of the steps: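 Cortical membranes from male Wistar rats in 50 mM Tris HCl pH 7.7 with 10 μM pargyline, 4 mM CaCl2 and 0.1% ascorbic acid. Nonspecific binding with 1 μM mianserine. Filtration assay. Ki from IC50 via Cheng-Prusoff. Mean ± SEM, n=3.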

Chain of 5-hydroxytryptamine receptor 1B (P28564 whole entry): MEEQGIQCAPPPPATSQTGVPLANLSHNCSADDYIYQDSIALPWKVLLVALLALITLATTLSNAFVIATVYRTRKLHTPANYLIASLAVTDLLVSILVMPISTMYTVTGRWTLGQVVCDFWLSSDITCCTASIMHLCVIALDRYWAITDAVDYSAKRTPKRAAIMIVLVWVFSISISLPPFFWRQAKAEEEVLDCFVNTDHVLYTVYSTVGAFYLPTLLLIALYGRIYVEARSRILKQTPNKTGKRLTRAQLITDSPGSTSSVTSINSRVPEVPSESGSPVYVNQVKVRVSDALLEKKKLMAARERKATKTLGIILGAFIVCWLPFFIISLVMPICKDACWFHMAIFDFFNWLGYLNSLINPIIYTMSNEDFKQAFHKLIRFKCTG
Chain of Sodium-dependent serotonin transporter (P31652 whole entry): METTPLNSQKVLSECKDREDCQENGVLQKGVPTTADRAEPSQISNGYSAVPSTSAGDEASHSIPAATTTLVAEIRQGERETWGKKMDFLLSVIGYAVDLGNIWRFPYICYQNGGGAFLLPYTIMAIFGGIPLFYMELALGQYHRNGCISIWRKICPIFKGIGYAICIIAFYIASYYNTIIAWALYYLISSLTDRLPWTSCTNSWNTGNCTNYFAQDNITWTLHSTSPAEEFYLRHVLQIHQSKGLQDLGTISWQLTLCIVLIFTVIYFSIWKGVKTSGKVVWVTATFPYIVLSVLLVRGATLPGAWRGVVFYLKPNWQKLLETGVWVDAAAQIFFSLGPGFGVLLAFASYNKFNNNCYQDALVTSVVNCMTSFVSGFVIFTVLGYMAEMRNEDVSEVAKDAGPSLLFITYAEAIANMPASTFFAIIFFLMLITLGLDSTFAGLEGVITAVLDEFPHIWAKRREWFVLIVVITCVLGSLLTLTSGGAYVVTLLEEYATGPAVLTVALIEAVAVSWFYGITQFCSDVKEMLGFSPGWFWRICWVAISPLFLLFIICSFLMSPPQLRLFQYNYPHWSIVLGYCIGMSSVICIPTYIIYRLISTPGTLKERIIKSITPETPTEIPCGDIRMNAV
Chain of 5-hydroxytryptamine receptor 2A (P14842 whole entry): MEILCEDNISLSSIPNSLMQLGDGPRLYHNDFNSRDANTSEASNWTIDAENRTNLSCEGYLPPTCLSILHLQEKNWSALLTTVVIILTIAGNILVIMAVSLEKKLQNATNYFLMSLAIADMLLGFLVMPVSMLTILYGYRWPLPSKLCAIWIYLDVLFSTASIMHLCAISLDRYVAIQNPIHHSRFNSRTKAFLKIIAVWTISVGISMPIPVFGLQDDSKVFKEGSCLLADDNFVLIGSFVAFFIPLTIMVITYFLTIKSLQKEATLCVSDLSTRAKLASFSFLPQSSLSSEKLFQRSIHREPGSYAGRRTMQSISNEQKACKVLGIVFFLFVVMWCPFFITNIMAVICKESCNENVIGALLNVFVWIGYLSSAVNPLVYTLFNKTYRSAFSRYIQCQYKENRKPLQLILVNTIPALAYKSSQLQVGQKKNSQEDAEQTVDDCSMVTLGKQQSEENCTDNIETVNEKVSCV

On to `CN1CCN(c2cccc(C34C[C@H]5C[C@@H](C3)C[C@@H](C4)C5)n2)CC1`, for which the “Log Ki” value in experiment [1] is listed as < -6.26. The Ki (commonly the dissociation constant of the complex between target and ligand, obtained from inhibition or displacement) in experiment [2] is > 550 nM.

`c1ccc(CN2CCN(c3nc4ccccc4c4c3CCCC4)CC2)cc1` returned a Ki in experiment [2] of 11 nM.

As for `CN1CCN(c2ccc3c(n2)C2CCCCC2CC3)CC1` (stereo not given), the Ki in experiment [1] was 661 nM; in experiment [2], 660 nM.

Regarding `CN1CCN(c2nc3c(c4c2CCCC4)CCCC3)CC1`, the inhibition constant (Ki) in experiment [1] and in experiment [2] was 110 nM each time.

`C[N+]1(C)CCN(c2nc3ccccc3c3c2CCCC3)CC1` came in with a Ki in experiment [2] of 13 nM.

Take `CCN1CCN(c2nc3ccccc3c3c2CCCC3)CC1`: in experiment [2], the affinity, expressed as Ki, was 1.9 nM.

In the case of `CN1CCN(c2ccc3c(n2)CCc2ccccc2-3)CC1`, the Ki was 832 nM in experiment [1] and 830 nM in experiment [2].

Turning to `c1ccc2c3c(c(N4CCOCC4)nc2c1)CCCC3`, the inhibition constant Ki in experiment [2] is > 17000 nM.

As for `CN1CCN(c2ccc3c(n2)-c2ccccc2CCC3)CC1`, the “Log Ki” value in experiment [1] was < -6.26. The Ki in experiment [2] is > 550 nM.

Regarding `CN1CCN(c2nc3ccccc3c3c2CC2CCC3C2)CC1` (stereo not given), the inhibition constant (Ki) was 2400 nM in experiment [3]; 3.7 µM in experiment [4]; 24 µM in experiment [5]; 2300 nM in experiment [6]; 0.832 nM in experiment [1]; 0.83 nM in experiment [2]. The same compound registered an inhibition constant Ki in experiment [7] of 2.8 µM.

Consider `CN1CCN(c2ccc3ccccc3n2)CC1`, for which the inhibition constant (Ki) is 3.02 nM in experiment [1] and 3 nM in experiment [2].

Turning to `CN1CCN(c2ccc3ccc4ccccc4c3n2)CC1`, the Ki in experiment [1] and in experiment [2] was 200 nM in each case.

As to `CN1CCN(c2ccc3c(n2)-c2ccccc2CC3)CC1`, the inhibition constant Ki in experiment [1] and in experiment [2] was 200 nM throughout.

Consider `CN1CCN(c2ccc3c(n2)-c2ccccc2C3)CC1`, for which the Ki was 5700 nM in experiment [3]; 2.6 µM in experiment [4]; 0.059 µM in experiment [5]; 3800 nM in experiment [6]; 14.1 nM in experiment [1]; 14 nM in experiment [2]. Affinity in experiment [7] was put at a Ki of 16 µM.

As for `CN1CCCN(c2nc3ccccc3c3c2CCCC3)CC1`, in experiment [2], the Ki was 4.8 nM.

With `CN1CCN(c2nc3ccccc3c3ccccc23)CC1`, the values for the inhibitory constant (Ki) in experiment [1] and in experiment [2] were 1.91 nM and 1.9 nM, respectively.

Turning to `CN1CCN(c2nc3ccccc3c3c2CCCC3)CC1`, the inhibition constant (Ki) in experiment [3] is 2800 nM; in experiment [4] it was 3 µM; in experiment [5], 12 µM; in experiment [6], > 4000 nM; in experiment [1] it was 0.229 nM; in experiment [2], 0.23 nM. The compound also displayed an inhibition constant (Ki) in experiment [7] of 4.4 µM.

`c1ccc2c3c(c(N4CCNCC4)nc2c1)CCCC3` returned a Ki in experiment [2] of 1.7 nM.

For `O=[N+]([O-])c1ccc2nc(N3CCNCC3)ccc2c1` [6-NITROQUIPAZINE], the Ki in experiment [5] was found to be 0.00012 µM; in experiment [2], 58 nM.

In the case of `CCCN(CCC)C1CCc2cccc(O)c2C1` (stereo not given) [8-OH-DPAT], the Ki in experiment [2] is 1.2 nM.

Regarding `c1ccc2nc(N3CCNCC3)ccc2c1` [QUIPAZINE], the figures for the Ki in experiment [6] and in experiment [7] were 310 nM and 0.19 µM, respectively.
